The text below walks through data of PMC2842983 (Journal of medicinal chemistry, 2010).

Experiment [1] has as its target T1, FGFR1 kinase (Homo sapiens, UniProt P11362). The experiment is described as follows: ALPHAScreen assay, inhibition of FGFR1 kinase. Type of experiment: biochemical. The conditions noted are these: na = not active in the assay.
Experiment [2] addresses T1, FGFR1 kinase. The following applies: cited from earlier work; for pIC50: read-out: IC50 for FGFR1 kinase activity.
Experiment [3] deals with Src, InsR, EGFR, PDGFR, and several other kinases. The following applies: cited from earlier work.
The subject of experiment [4] is PDGFR. The following applies: cited from earlier work.
Experiment [5] concerns insulin receptor (InsR). The conditions noted are these: cited from earlier work.
Experiment [6] concerns the target T2, EGFR (Homo sapiens, UniProt P00533). The following applies: cited from earlier work.
The target in experiment [7] is InsR (Homo sapiens, UniProt P06213). Put plainly: ALPHAScreen kinase assay, InsR. The conditions noted are these: kinase from Millipore, na = not active. Type of experiment: biochemical. The method, boiled down:
(§1)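 Recombinant kinase was sourced commercially. In the AlphaScreen format, kinase, biotinylated peptide, ATP and test compound were combined across 10 wells, typically spanning 0.01 µM to 250 µM compound. Phosphorylation ran for 30 minutes and was stopped with EDTA. Phosphopeptide was detected with anti-phosphotyrosine acceptor beads and streptavidin donor beads, and IC50 was derived from the concentration series.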
On the technique in general: In Alpha technology, singlet oxygen from a donor bead excites a nearby acceptor bead.

Experiment [8] concerns the target T2, EGFR. Put plainly: ALPHAScreen kinase assay, EGFR. Type of experiment: biochemical. The method, boiled down:
as §1

pIC50: −log10 of the molar value. Entries after “also recorded” stand apart in the source; their conditions may differ. A value given as a limit tells only on which side of the number the result lay.

T1 sequence (P11362 478-767 limits assumed): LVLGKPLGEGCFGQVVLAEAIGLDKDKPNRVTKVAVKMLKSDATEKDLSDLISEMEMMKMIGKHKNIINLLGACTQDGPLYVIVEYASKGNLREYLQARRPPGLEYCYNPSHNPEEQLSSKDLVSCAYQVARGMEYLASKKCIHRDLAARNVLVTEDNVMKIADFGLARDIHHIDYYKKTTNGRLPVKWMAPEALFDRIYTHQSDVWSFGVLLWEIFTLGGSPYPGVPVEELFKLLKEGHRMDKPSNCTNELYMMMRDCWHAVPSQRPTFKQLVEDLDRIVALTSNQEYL
T2 sequence (P00533 25-1210, species assumed): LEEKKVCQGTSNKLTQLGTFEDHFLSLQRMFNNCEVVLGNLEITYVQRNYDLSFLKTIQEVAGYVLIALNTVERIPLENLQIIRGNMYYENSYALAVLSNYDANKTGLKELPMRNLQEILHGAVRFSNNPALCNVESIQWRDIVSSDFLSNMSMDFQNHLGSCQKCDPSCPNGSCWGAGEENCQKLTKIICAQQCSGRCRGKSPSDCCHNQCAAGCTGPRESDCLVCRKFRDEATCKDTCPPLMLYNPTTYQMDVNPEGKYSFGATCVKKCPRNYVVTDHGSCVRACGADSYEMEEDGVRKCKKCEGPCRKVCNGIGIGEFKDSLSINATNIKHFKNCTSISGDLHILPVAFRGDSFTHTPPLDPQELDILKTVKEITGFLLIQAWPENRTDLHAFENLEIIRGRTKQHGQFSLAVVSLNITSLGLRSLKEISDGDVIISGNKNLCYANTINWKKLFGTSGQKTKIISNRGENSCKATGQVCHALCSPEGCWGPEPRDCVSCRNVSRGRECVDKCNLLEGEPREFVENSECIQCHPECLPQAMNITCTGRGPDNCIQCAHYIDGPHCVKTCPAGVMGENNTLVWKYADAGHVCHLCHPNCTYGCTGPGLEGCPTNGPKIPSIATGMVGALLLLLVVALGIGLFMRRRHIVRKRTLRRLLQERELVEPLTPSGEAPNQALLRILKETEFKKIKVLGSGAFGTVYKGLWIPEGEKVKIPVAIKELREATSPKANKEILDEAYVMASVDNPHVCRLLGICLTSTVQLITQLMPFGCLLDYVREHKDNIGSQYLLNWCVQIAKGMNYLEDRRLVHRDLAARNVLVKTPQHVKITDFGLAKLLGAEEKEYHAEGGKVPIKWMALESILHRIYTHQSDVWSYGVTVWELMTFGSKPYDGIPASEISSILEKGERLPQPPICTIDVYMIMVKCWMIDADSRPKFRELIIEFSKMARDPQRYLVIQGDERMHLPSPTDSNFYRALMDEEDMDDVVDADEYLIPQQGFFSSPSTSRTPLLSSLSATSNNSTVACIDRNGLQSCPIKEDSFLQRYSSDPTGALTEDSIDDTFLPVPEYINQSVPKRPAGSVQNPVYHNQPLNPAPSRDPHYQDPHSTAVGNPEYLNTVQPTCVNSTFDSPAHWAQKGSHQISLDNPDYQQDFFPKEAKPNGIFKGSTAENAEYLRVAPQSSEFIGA
Sequence of InsR (P06213 28-1382, species assumed): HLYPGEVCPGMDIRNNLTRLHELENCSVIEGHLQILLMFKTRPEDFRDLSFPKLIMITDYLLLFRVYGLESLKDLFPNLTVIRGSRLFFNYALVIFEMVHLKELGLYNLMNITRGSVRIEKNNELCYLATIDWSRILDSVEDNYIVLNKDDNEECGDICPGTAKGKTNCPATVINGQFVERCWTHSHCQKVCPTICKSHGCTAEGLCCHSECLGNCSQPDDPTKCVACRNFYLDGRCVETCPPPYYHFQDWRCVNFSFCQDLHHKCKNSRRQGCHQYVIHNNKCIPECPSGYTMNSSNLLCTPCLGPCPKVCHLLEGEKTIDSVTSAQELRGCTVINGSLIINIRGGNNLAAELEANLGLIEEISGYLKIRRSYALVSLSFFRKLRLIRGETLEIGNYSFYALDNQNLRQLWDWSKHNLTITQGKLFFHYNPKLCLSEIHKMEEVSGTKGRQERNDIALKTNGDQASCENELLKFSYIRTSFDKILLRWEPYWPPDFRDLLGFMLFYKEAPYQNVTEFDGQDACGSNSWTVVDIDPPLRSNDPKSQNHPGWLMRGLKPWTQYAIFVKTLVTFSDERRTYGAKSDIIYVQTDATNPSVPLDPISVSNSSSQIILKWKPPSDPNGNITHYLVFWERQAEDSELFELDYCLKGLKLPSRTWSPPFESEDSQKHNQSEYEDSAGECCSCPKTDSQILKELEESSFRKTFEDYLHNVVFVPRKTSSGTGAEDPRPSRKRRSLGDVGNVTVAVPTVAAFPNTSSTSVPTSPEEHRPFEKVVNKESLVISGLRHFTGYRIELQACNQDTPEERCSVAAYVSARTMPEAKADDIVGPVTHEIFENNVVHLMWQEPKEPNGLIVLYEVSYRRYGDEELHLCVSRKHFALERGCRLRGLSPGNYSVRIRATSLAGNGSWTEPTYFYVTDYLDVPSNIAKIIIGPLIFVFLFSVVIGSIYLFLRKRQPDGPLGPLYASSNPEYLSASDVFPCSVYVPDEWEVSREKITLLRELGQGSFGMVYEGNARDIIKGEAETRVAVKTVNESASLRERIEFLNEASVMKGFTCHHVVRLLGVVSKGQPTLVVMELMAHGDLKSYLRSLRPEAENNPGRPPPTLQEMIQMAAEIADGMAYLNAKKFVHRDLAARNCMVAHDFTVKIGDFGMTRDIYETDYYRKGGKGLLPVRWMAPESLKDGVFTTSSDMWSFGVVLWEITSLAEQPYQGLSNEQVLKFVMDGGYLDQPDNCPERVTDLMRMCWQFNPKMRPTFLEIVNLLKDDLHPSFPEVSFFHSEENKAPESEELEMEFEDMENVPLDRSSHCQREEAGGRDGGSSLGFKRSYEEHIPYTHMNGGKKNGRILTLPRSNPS

For the molecule `COc1cccc(-c2nc(=O)c3c4c(sc3[nH]2)CC(C)CC4)c1` (centres unmarked) [compound 36], the “IC50 for inhibition of FGFR1 kinase” value in experiment [1] is listed as “do not inhibit”.
`CCOc1cc(/C=C2\NC(=S)NC2=O)ccc1OCCCOc1cc(C)cc(C)c1` [compound 29]: in experiment [1], the “IC50 for inhibition of FGFR1 kinase” value is reported as “weak activity”.
As to `CCN(CC)CCCCNc1ncc2cc(-c3cc(OC)cc(OC)c3)c(NC(=O)NC(C)(C)C)nc2n1` [compound 3, PD173074], in experiment [2], the “potency of FGFR1 inhibition” value is reported as “nanomolar potency”. Moreover, in experiment [3], the “IC50 for other kinases relative to FGFR1” value was at least 1000 fold.
Consider `COc1ccc(-c2nc(=O)c3c4c(sc3[nH]2)CC(C)CC4)cc1OC` (centres unmarked) [compound 35], for which, in experiment [1], the “IC50 for inhibition of FGFR1 kinase” value is on record as “do not inhibit”.
The term pIC50 denotes the IC50 on a negative log10 scale, so that one unit is a factor of ten. As to `Cc1c[nH]c(/C=C2\C(=O)Nc3ccccc32)c1CCC(=O)O` [compound 2, SU5402], in experiment [4], the “inhibition of PDGFR kinase activity” value was “weak inhibitor”. For the same molecule, the pIC50 in experiment [2] was 4.70 to 5.00. The “inhibition of InsR kinase activity” value in experiment [5] was “does not inhibit”. For the same molecule, the “inhibition of EGFR kinase activity” value in experiment [6] is “does not inhibit”.
Turning to `O=CN1CCN(c2ccc(/C=C3\C(=O)Nc4ccccc43)cc2)CC1` [compound 1, SU4984], the “inhibition of PDGFR kinase activity” value in experiment [4] was “inhibits”. In addition, the negative-log IC50 (pIC50) in experiment [2] was 4.70 to 5.00. In addition, the “inhibition of InsR kinase activity” value in experiment [5] is reported as “inhibits”. Further, the “inhibition of EGFR kinase activity” value in experiment [6] was “does not inhibit”.
In the case of `COc1cc(-c2nc(=O)c3c([nH]2)sc2cc(C(F)(F)F)ccc23)ccc1OCC(=O)O` [compound 39], in experiment [1], the “IC50 for inhibition of FGFR1 kinase” value is on record as “eliminated activity”.
With `COCc1cc(/C=C2\NC(=S)NC2=O)ccc1OCCCOc1cc(C)cc(C)c1` [compound 30], the “IC50 for inhibition of FGFR1 kinase” value in experiment [1] is on record as “weak activity”.
On to `COc1cc(-c2nc(=O)c3c([nH]2)sc2ccc(C)cc23)ccc1OCC(=O)O` [compound 40], for which the “IC50 InsR” value in experiment [7] is “does not inhibit; also recorded: no inhibition”. Moreover, in experiment [8], the pIC50 is 5.70.
